Measured values published in ChEMBL document CHEMBL3351994, “Synthesis and biological evaluation of novel millepachine derivatives as a new class of tubulin polymerization inhibitors” (J Med Chem, 2014).

Tests used:
HepG2 [1] = test: Induction of apoptosis in human HepG2 cells assessed as early apoptotic cells at 100 nM after 48 hrs by annexin-V-FITC and propidium iodide staining based flow cytometry (reference value: 3.63%); type: functional
Outline: (§1)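 HepG2 cells treated with 50, 100 or 200 nM compound or DMSO vehicle for 24 or 48 h at 37 °C. Labeled with annexin-V-FITC and PI and analyzed by flow cytometry. Cells classified as early apoptotic (annexin-V+/PI−), late apoptotic (annexin-V+/PI+) or necrotic (annexin-V−/PI+).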

HepG2 [2] = test: Antiproliferative activity against human HepG2 cells assessed as inhibition of cell proliferation after 48 hrs by MTT assay; type: functional, cell-based; conditions: hepg2
Outline: (§2)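 Cells grown at 37 °C in humidified 5% CO2. K562, C26 and HCT lines in RPMI-1640; other lines in DMEM; both media with 10% FBS, penicillin and streptomycin. 1000 cells/well seeded, incubated overnight, then compound at various doses for 48 h. MTT added for 4 h, formazan dissolved in DMSO, absorbance read at 590 nm. IC50 from dose–response curves, mean ± SEM of at least three independent experiments.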

Rattus norvegicus [3] = test: AUC in rat at 2.25 mg/kg, iv; type: ADME, organism-based, Plasma; design: dose 2.25 mg/kg, route intravenous; conditions: in vivo
Outline: (§3)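 Rat pharmacokinetics; oral and intravenous dosing, with group sizes of 5, 5 and 4 rats. Parameters derived: systemic clearance, volume of distribution, area under the plasma concentration–time curve, maximum plasma concentration and percent oral bioavailability.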

HepG2 [4] = test: Induction of apoptosis in human HepG2 cells assessed as early apoptotic cells at 100 nM after 24 hrs by annexin-V-FITC and propidium iodide staining based flow cytometry (reference value: 3.63%); type: functional; outline: as §1
K562 = test: Antiproliferative activity against human K562 cells assessed as inhibition of cell proliferation after 48 hrs by MTT assay; type: functional, cell-based; conditions: K562, 48 h; outline: as §2
HepG2 [5] = test: Induction of apoptosis in human HepG2 cells assessed as late apoptotic cells at 50 nM after 48 hrs by annexin-V-FITC and propidium iodide staining based flow cytometry (reference value: 1.03%); type: functional; outline: as §1
[6] = Cmax in rat at 9 mg/kg, po; type: ADME, organism-based; design: dose 9 mg/kg, route oral; conditions: in vivo; outline: as §3
[7] = Oral bioavailability in rat at 9 mg/kg; type: ADME, organism-based; conditions: in vivo
HCT-8 = test: Resistance index, ratio of IC50 for taxol resistant human HCT8 cells to IC50 for parental human HCT8 cells; type: functional
A2780 = test: Resistance index, ratio of IC50 for taxol resistant human […] cells to IC50 for parental human […] cells; type: functional
[8] = Antiproliferative activity against human DLD1 cells assessed as inhibition of cell proliferation after 48 hrs by MTT assay; type: functional, cell-based; conditions: DLD-1, 48 h; outline: as §2
[9] = Antiproliferative activity against human HCT8 cells assessed as inhibition of cell proliferation after 48 hrs by MTT assay; type: functional, cell-based; conditions: HCT-8, 48 h; outline: as §2
HUVEC = test: Cytotoxicity in HUVECs after 48 hrs by MTT assay; type: cell-based; conditions: Homo sapiens
Outline: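 HUVEC proliferation measured by MTT after 48 h exposure. IC50 derived from the dose–response.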

HepG2 [10] = test: Induction of apoptosis in human HepG2 cells assessed as early apoptotic cells at 200 nM after 24 hrs by annexin-V-FITC and propidium iodide staining based flow cytometry (reference value: 3.63%); type: functional; outline: as §1
HepG2 [11] = test: Induction of apoptosis in human HepG2 cells assessed as early apoptotic cells at 50 nM after 24 hrs by annexin-V-FITC and propidium iodide staining based flow cytometry (reference value: 3.63%); type: functional; outline: as §1
Rattus norvegicus [12] = test: Systemic clearance in rat at 2.25 mg/kg, iv; type: ADME, organism-based; design: dose 2.25 mg/kg, route intravenous; conditions: in vivo
A2780cisR = test: Resistance index, ratio of IC50 for cisplatin resistant human […] cells to IC50 for parental human […] cells; type: functional
[13] = Antiproliferative activity against human HCT15 cells assessed as inhibition of cell proliferation after 48 hrs by MTT assay; type: functional, cell-based; conditions: HCT-15, 48 h; outline: as §2
HepG2 [14] = test: Induction of cell cycle arrest in human HepG2 cells assessed as accumulation at S phase phase at 100 nM after 24 hrs by propidium iodide staining based flow cytometry (reference value: 30.6%); type: functional
AGS = test: Antiproliferative activity against human AGS cells assessed as inhibition of cell proliferation after 48 hrs by MTT assay; type: functional, cell-based; outline: as §2
HepG2 [15] = test: Induction of apoptosis in human HepG2 cells assessed as necrotic cells at 100 nM after 24 hrs by annexin-V-FITC and propidium iodide staining based flow cytometry (reference value: 2.16%); type: functional; outline: as §1
[16] = Volume of distribution at steady state in rat at 2.25 mg/kg, iv; type: ADME, organism-based; design: dose 2.25 mg/kg, route intravenous; conditions: in vivo, read-out: Vdss
HepG2 [17] = test: Induction of apoptosis in human HepG2 cells assessed as late apoptotic cells at 200 nM after 48 hrs by annexin-V-FITC and propidium iodide staining based flow cytometry (reference value: 1.03%); type: functional; outline: as §1
HepG2 [18] = test: Induction of apoptosis in human HepG2 cells assessed as viable cells at 200 nM after 24 hrs by annexin-V-FITC and propidium iodide staining based flow cytometry (reference value: 93.2%); type: functional; conditions: HepG2, 24 h, read-out: Activity
[19] = Antiproliferative activity against human HCT116 cells assessed as inhibition of cell proliferation after 48 hrs by MTT assay; type: functional, cell-based; conditions: HCT-116, 48 h
HepG2 [20] = test: Induction of apoptosis in human HepG2 cells assessed as viable cells at 50 nM after 24 hrs by annexin-V-FITC and propidium iodide staining based flow cytometry (reference value: 93.2%); type: functional; conditions: HepG2, 24 h, read-out: Activity
[21] = Antiproliferative activity against taxol resistant human […] cells assessed as inhibition of cell proliferation after 48 hrs by MTT assay; type: functional, cell-based; conditions: A2780, 48 h; outline: as §2
A-375 = test: Antiproliferative activity against human A375 cells assessed as inhibition of cell proliferation after 48 hrs by MTT assay; type: functional, cell-based; conditions: A-375, 48 h; outline: as §2
HepG2 [22] = test: Induction of cell cycle arrest in human HepG2 cells assessed as accumulation at G0/G1 phase at 100 nM after 24 hrs by propidium iodide staining based flow cytometry (reference value: 58.2%); type: functional
Rattus norvegicus [23] = test: AUC in rat at 9 mg/kg, po; type: ADME, organism-based, Plasma; design: dose 9 mg/kg, route oral; conditions: in vivo; outline: as §3
HepG2 [24] = test: Induction of apoptosis in human HepG2 cells assessed as viable cells at 100 nM after 24 hrs by annexin-V-FITC and propidium iodide staining based flow cytometry (reference value: 93.2%); type: functional; conditions: HepG2, 24 h, read-out: Activity
[25] = Antiproliferative activity against mouse C26 cells assessed as inhibition of cell proliferation after 48 hrs by MTT assay; type: functional, cell-based; conditions: C26, 48 h; outline: as §2
HepG2 [26] = test: Induction of cell cycle arrest in human HepG2 cells assessed as accumulation at G2/M phase phase at 200 nM after 24 hrs by propidium iodide staining based flow cytometry (reference value: 11.2%); type: functional
HepG2 [27] = test: Induction of apoptosis in human HepG2 cells assessed as late apoptotic cells at 50 nM after 24 hrs by annexin-V-FITC and propidium iodide staining based flow cytometry (reference value: 1.03%); type: functional; outline: as §1
[28] = Antiproliferative activity against taxol resistant human HCT8 cells assessed as inhibition of cell proliferation after 48 hrs by MTT assay; type: functional, cell-based; conditions: HCT-8, 48 h; outline: as §2
HepG2 [29] = test: Induction of cell cycle arrest in human HepG2 cells assessed as accumulation at S phase phase at 200 nM after 24 hrs by propidium iodide staining based flow cytometry (reference value: 30.6%); type: functional

SMILES: COc1ccc(/C=C/C(=O)c2ccc(OC)c3c2OC(C)(C)C=C3)cc1N
- Activity (HepG2 [1]): 16.34%
- IC50 (HepG2 [2]): 8 nM
- AUC (Rattus norvegicus [3]): 1810 ng·h/mL
- Activity (HepG2 [4]): 9.65%
- IC50 (K562): 18 nM
- Activity (HepG2 [5]): 17.69%
- Cmax [6]: 519 ng/mL
- bioavailability [7]: 28%
- Ratio IC50 (HCT-8): 9.5
- Ratio IC50 (A2780): 4.2
- IC50 [8]: 18 nM
- IC50 [9]: 16 nM
- IC50 (HUVEC): 450 nM
- Activity (HepG2 [10]): 11.45%
- Activity (HepG2 [11]): 2.21%
- CL (Rattus norvegicus [12]): 1.2 L/h/kg
- Ratio IC50 (A2780cisR): 0.7
- IC50 [13]: 19 nM
- Activity (HepG2 [14]): 27.8%
- IC50 (AGS): 10 nM
- Activity (HepG2 [15]): 3.83%
- Vd [16]: 21 L/kg
- Activity (HepG2 [17]): 34.72%
- viability at 0.2 µM (HepG2 [18]): 63.1%
- IC50 [19]: 21 nM
- viability at 0.05 µM (HepG2 [20]): 88.8%
- IC50 [21]: 84 nM
- IC50 (A-375): 22 nM
- Activity (HepG2 [22]): 34.8%
- AUC (Rattus norvegicus [23]): 2040 ng·h/mL
- viability at 0.1 µM (HepG2 [24]): 74.1%
- IC50 [25]: 26 nM
- Activity (HepG2 [26]): 43.3%
- Activity (HepG2 [27]): 4.28%
- IC50 [28]: 152 nM
- Activity (HepG2 [29]): 19.1%
